# Screening results as filed in PubChem BioAssay.
# Tb hexokinase: blocks Trypanosoma brucei hexokinase 1 activity; recombinant TbHK1, G6PDH-coupled NADH A340; inhibition, % at 10 µM; 0.11% of 220,000 active;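 active = inhibition of 50% or more in the single-dose primary screen; inactive = inhibition below 50%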
# MT stabilizer: microtubule stabilizers in HeLa cells. 0.83% of 200,000 active. HeLa tubulin immunostaining HCS, 24 h; share of cells brighter than vehicle mean+2SD. % tubulin-high responders, % at 10 µM. AID 2205;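 active = plate Z-score above 3 for both tubulin-high and condensed-nucleus cell shares, with cell loss under 80%, at 10 µM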;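 note: anti alpha tubulin signal scored within the nucleus-defined area of each cell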
# Rad51 HR inh: blocks human Rad51 in homologous recombination; Q06609; 0.085% of 200,000 active; inhibition, % at 10 µM; hRad51 DNA strand exchange, fluorescence dequenching;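 active = inhibition above 40% at the single screening dose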;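 note: 0% = DMSO control wells and 100% = blanks with heterologous ssDNA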
# Target sequence (Q06609 whole entry, looked up): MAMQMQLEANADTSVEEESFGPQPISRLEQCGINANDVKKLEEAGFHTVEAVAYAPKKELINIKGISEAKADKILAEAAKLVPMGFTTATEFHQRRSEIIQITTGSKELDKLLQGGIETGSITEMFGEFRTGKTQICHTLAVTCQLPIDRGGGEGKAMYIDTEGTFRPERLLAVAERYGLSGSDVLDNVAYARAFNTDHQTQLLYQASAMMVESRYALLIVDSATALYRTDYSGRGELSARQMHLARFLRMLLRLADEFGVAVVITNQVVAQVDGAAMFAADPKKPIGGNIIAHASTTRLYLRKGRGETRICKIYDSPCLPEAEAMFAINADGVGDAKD
#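 material = hRad51 filaments on single-stranded DNA | timing = filaments 15 min 37 °C, then compound 30 min | signal = FRET fluorescence dequenching, excitation 485 nm, emission 520 nm | benchmarks = control wells and blank wells on each plate | evaluation = percent inhibition relative to plate controls and blanks | compound = 10 µM final, single point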
# bCat nuc transl: modulators of beta-catenin nuclear translocation; nuclear translocation activity, % at 5 µM; HeLa beta-catenin nuclear translocation, immunofluorescence imaging; 0.3% of 190,000 active;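 active = nuclear translocation activity above 50% at 5 µM, with a well cell count of 50 or more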;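 note: per-cell ratio of nuclear to cytoplasmic median beta-catenin stain intensity; plate controls were DMSO negative control for no effect and GSK-3 inhibitor IX positive control for full effect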
#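 Read-out: Nuclear/cytoplasmic beta-catenin signal ratio, % activation | Assay system: Human HeLa cell line | Times: 24 h compound exposure at 37°C, 5% CO2 | Signal: Fluorescence imaging of beta-catenin antibody stain plus DAPI | Dosing: 5 µM primary, 0.02–20 µM confirmation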
# Dynein cargo inh: dynein cargo transport inhibition; 3617.4 mouse cells, GR-EGFP nuclear translocation imaging; test concentration mostly 20 µM; stimulated with dexamethasone, 1 µM; hits give low values; z-score, hits read low; 0.47% of 220,000 active; AID 1381;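 active = plate z-score of nuclear minus cytoplasmic receptor signal below a set negative limit, without overly bright fluorescence or cell loss, cut at about -3.5 in these data, passing the limit was not always enough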;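 note: z-score of nuclear minus cytoplasmic ring GR-EGFP intensity difference per well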
#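 Buffer or medium: tet-free, stripped-serum medium; reagent: dexamethasone at 1.0 µM final, 30 min; incubation: 48 h induction, 1 h compound, 30 min dex at 37 °C; measured by: formaldehyde fixation, Hoechst nuclear stain, 10x automated fluorescence imaging; read-out: nuclear-to-cytoplasmic GR-EGFP distribution per well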
# Dynein inh conf: dynein cargo transport inhibition, confirmation; calls only at 20 µM; 3617.4 GR-EGFP nuclear translocation imaging, dexamethasone-induced; 69% of 1,000 active; shares compounds with Dynein cargo inh;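 active = inhibition of receptor movement into the nucleus at or above a set limit in both runs, with normal cell brightness and cell count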;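 note: dexamethasone at 1 µM final in well for 30 min; nuclear minus cytoplasmic GR-EGFP mean intensity difference in channel 2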
# An asterisk follows results filed as active; i = inactive; ? = inconclusive; . = no result given; + = active, no number. Hits are enriched below; roughly 1.5% of the tested compounds scored in any of these assays.
SMILES,Tb hexokinase,MT stabilizer,Rad51 HR inh,bCat nuc transl,Dynein cargo inh,Dynein inh conf
COc1cccc(NC(=O)Cn2c(=O)n(-c3cc(OC)c(OC)c(OC)c3)c(=O)c3ccccc32)c1,-9,2,-5,-1,-0.47,.
CCOC(=O)/C(=C/C=C1\Sc2cc(C)c(C)cc2N1CC)C(C)=O,4,2,i,0,-3.8,i
COC(=O)C1=C(C)N(Cc2ccco2)C(=O)/C1=C\c1ccc([N+](=O)[O-])cc1,-5,6,-51,-3,-3.6*,+
CN1CCN(S(=O)(=O)c2ccc(Sc3nnnn3-c3ccccc3)c([N+](=O)[O-])c2)CC1,-12,7,.,6,-3.5*,+
COc1ccccc1-c1nnc(Sc2nc([N+](=O)[O-])nn2C)o1,-5,4,0,4,-4.1*,+
CC1CCc2[nH]nc(C(=O)O)c2C1 (stereo unspecified),2,2,-3,-4,1.4,.
O=C(OCCN1C(=O)c2cccc3c(N4CCOCC4)ccc(c23)C1=O)c1cccc(Cl)c1,-9,16*,-483,56*,-3.8,?
Cc1ccc(-n2ncc3c(=O)[nH]c(SC(C)C)nc32)cc1,-11,6,5,-2,0.28,.
CC1(C(=O)NCCN2CCOCC2)C=CC2(CCCCC2)N1C(=O)c1ccccc1 (stereo unspecified),-2,6,-2,0,0.48,.
COc1ccc(C(=O)c2sc3nc(C)cc(-c4cccs4)c3c2N)cc1,17,2,-108,-2,-7.8,?
Cc1ccc(C(=O)OCn2ncc(Cl)c(Cl)c2=O)cc1,3,3,0,0,-3.8*,+
COC(=O)c1cc(=O)n(Cc2ccc3c(c2)OCO3)c(=Nc2ccc(F)c(Cl)c2)s1,-5,7,-1,.,-3.6*,+
O=C1ON=C(c2ccc(Cl)cc2)/C1=C/c1ccc(O)cc1,-26,1,-10,0,-5*,+
C=CCNC(=O)CSc1nnc(-c2ccccn2)n1Cc1ccccc1,0,1,-16,0,-0.15,.
O=[N+]([O-])c1ccc2c(c1)N([O-])C1(CCCCC1)[N+]2=O,-6,.,2,1,-3.6*,+
CCCc1nc2c(sc3nc4c(cc32)COC(C)(C)C4)c(=O)n1Cc1ccco1,-5,1,0,.,-2.5,.
Cc1nc([N+](=O)[O-])c(Br)n1Cc1ccc(Cl)c(Cl)c1,-10,3,-8,0,-4.2*,+
Cc1nc(CSc2nc3[nH]ncc3c(=O)n2-c2ccccc2)cs1,2,4,8,.,-0.66,.
COc1cc(C)c(C(C)C)cc1S(=O)(=O)N1CCN(C)CC1,1,3,-2,-1,-0.21,.
O=C(O)c1ccc(NC2=C(Cl)C(=O)c3ccccc3C2=O)cc1,-6,.,-7,2,-5.2*,+
O=C(CCN1Cc2ccccc2C1)c1ccc2c(c1)OCCO2,-10,3,6,-2,-3.6*,?
O=C1C=C(NC2=CC3OC(c4ccccc4)OCC3OC2=O)CCC1 (stereo unspecified),24,1,-8,0,-4.4*,+
Cn1cnnc1Sc1nc([N+](=O)[O-])nn1C,2,3,-9,1,0.37,.
Cc1cccc(N2CCN(C(=S)NC3CCCCC3)CC2)c1C,-5,.,-9,0,0.98,.
Cc1cc2oc(=O)cc(Cn3ncc(Cl)c(Cl)c3=O)c2cc1Cl,1,6,.,-3,-6.1*,+
SMILES,Tb hexokinase,MT stabilizer,Rad51 HR inh,bCat nuc transl,Dynein cargo inh,Dynein inh conf
COc1ccc(N=C2SC(C(N)=O)CC(=O)N2CCc2ccc(OC)c(OC)c2)cc1 (stereo unspecified),1,4,-3,1,0.64,.
CC1=CC(=O)C(C(C)C)=C/C1=N/OS(=O)(=O)c1ccccc1,-6,.,-9,1,-4.2*,i
O=C(CCl)N(c1ccccc1)c1c[nH]c2ccccc12,6,14,13,1,-2.8,.
O=C(O)C1C(c2ccccc2)C(C(=O)Oc2ccccc2)C1c1ccccc1 (stereo unspecified),-11,1,4,-1,-0.27,.
Cc1ccc(C)c(C(=O)Cn2ncc(Cl)c(Cl)c2=O)c1,9,3,.,7,-4.7*,?
CC(C)CCOCc1nc2sc3c(c2c(=O)[nH]1)CCC(C)C3 (stereo unspecified),-8,2,-4,0,-0.49,.
CCOC(=O)c1[nH]c2c(c1-c1ccccc1)C(=O)CC(c1ccccc1)C2 (stereo unspecified),2,4,.,1,-0.056,.
COc1cccc(C(=O)NC2CCN(CC(=O)Nc3cccc(C)c3C)CC2)c1,-6,1,-5,0,1.8,.
COc1ccc(C(=O)Cn2c(C)nc([N+](=O)[O-])c2Br)cc1,-29,.,-1,-1,-5.8*,+
COc1ccc(C(C)=O)cc1CSc1nc2ccccc2c(=O)n1-c1cccc(C)c1,-14,3,.,0,0.29,.
O=C(O)c1ccc(C=C(c2nc3ccccc3s2)c2nc3ccccc3s2)cc1,-8,2,3,0,-4.6*,+
COc1ccc(-c2cc(C(F)(F)F)nc(S(=O)(=O)CCCC(=O)Nc3cc(C)on3)n2)cc1OC,-20,5,-1,-2,-5*,+
O=C(NC(NC(=O)c1ccccc1)C(=O)c1ccccc1)c1ccccc1,3,4,5,0,-0.41,.
O=C1CCCN1CCCN=c1c([N+](=O)[O-])nn(-c2ccc(Cl)cc2)n1O,-1,18,-17,-3,2.2,.
CC(C)c1ccc(/C=C/C(=O)n2nnc3ccccc32)cc1,3,3,.,-1,-4.5*,+
COC(=O)c1cc([N+](=O)[O-])c(-n2ccnc2)c([N+](=O)[O-])c1,31,2,-3,2,-3.5*,+
COc1cc(CCC(=O)OCC(=O)NC(=O)c2ccc(Cl)cc2)cc(OC)c1OC,-1,3,-10,0,0.99,.
CCn1c(-c2ccc([N+](=O)[O-])cc2)n[nH]c1=S,-9,3,8,.,-0.65,.
NC(=O)c1ccccc1N=Cc1ccccn1,-6,5,6,-2,-1,.
COc1ccc(NC(=O)Cc2ccc(Cl)c(Cl)c2)cn1,-7,2,2,-1,-0.58,.
CC1(C)COC(/C=C/c2cccc([N+](=O)[O-])c2)=N1,8,24*,7,8,-4.5*,+
COc1ccc(-c2csc3ncnc(Cl)c23)cc1,1,3,-1,0,-4.1*,i
Cc1ccc(S(=O)(=O)/N=C(\Sc2ccccc2)c2ccccc2)cc1,6,3,-4,-4,-3.5*,+
COc1ccc(-c2nc(CS(=O)(=O)CC(=O)NCCc3cc(OC)ccc3OC)c(C)o2)cc1,-6,3,5,.,0.35,.
